Assay outcomes (PubChem BioAssay)
TAAR1 agonist: human TAAR1 agonism. CHO RD-HGA16 TAAR1, Fluo-8 calcium fluorescence; vehicle wells 0%, saturating PEA agonist 100%. activation, % at 3 µM. hit rate 0.99% among 360,000. AID 624467;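 active = activation above the mean activation of all test compounds in the run plus 3 SD, cut at about 38% in these data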
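Benchmarks: low control DMSO, high control PEA (EC100); System: CHO RD-HGA16 cells carrying human TAAR1 plus Gα16; Detection: Fluo-8 fluorescence, 5 s baseline then 140 s kinetic read; Schedule: 17-24 h plating, Fluo-8 75 min 37 °C, 30 min RT; Read-out basis: % activation from peak over basal fluorescence ratio, DMSO-to-PEA scaled.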
TAAR1 antagonist: antagonists of human TAAR1; Q96RJ0; CHO RD-HGA16 TAAR1, Fluo-8 calcium fluorescence, antagonist; inhibition, % at 3 µM; hit rate 1.5% among 360,000;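 active = inhibition above a per-plate cutoff, the mean inhibition of test compounds on that plate plus 3 SD, cut at about 49% in these data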;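 note: 0% = DMSO plus EC80 beta-PEA response and 100% = DMSO alone without agonist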
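Material: CHO RD-HGA16 cells bearing hTAAR1; compound dosing: one-point dosing, 3 µM nominal final; schedule: dye loading 75 min at 37 °C, then 30 min room temperature; measured by: calcium fluorescence with Fluo-8; control set: vehicle and agonist controls; replication: n of 1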
OX1R antag-1: OX1R (human) antagonism | AID 485270 | inhibition, % at 6.6 µM | O43613 | OX1R-expressing cells, FRET antagonist read-out | hit rate 1.8% among 330,000; in the data active = inhibition mostly above about 38%, no sharp cut-off; inactive = mostly below about 40%;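 note: 0% = agonist challenge alone and 100% = reference antagonist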
OX1R antag-2: antagonists of human orexin 1 receptor; CHO/OX1R cells, Fluo-8 calcium fluorescence, orexin A; O43613; inhibition, % at 5 µM; hit rate 0.43% among 330,000;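 active = inhibition above its plate's threshold, mean inhibition of all tested compounds on the plate plus 3 SD, cut at about 37% in these data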;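 note: 0% = orexin A challenge wells and 100% = SB-334867-A antagonist wells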
GalR3 antag: antagonists of human GalR3; O60755; HEK293 GalR3-CNG cAMP membrane potential fluorescence; galR3 body fused to GalR1 C-terminus; inhibition, % at 3 µM; hit rate 0.44% among 360,000; AID 651719;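 active = inhibition above the screen-wide average plus 3 SD, cut at about 13% in these data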;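 note: forskolin and galanin both at EC90 stimulate the cells; cAMP rise reported by CNG channel membrane potential dye signal; 0% = forskolin plus galanin with DMSO and 100% = forskolin alone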
Target sequence (O60755 1-299 limits assumed): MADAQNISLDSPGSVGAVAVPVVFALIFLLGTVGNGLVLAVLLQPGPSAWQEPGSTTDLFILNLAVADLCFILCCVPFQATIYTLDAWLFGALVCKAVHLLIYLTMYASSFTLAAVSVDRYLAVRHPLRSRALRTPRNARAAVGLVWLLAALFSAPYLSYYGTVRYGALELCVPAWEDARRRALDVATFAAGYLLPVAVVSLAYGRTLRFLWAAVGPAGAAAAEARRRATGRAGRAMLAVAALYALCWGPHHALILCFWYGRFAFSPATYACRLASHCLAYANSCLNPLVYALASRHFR
CHO parental Ca: signal in parental CHO cells, OX1R antagonist counter-screen; parental CHO-K1, ATP-induced calcium, Fluo-8 fluorescence; inhibition, % at 5.6 µM; hit rate 0.63% among 330,000;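 active = inhibition above that plate's mean sample inhibition plus 3 SD, cut at about 26% in these data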;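 note: 0% = ATP-challenged DMSO wells and 100% = DMSO wells without ATP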
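test system = CHO parental line | reagent = ATP stimulus | measured by = intracellular calcium via Fluo-8 no-wash fluorescent dye | control set = ATP and no-ATP DMSO wells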
TAAR1 nonsel count: counter-screen for TAAR1 antagonists: nonselective antagonists | counterscreen cell line, calcium fluorescence, antagonist mode | hit rate 77% among 2,400 | shares compounds with TAAR1 antagonist | inhibition, % at 3 µM | AID 651780; in the data active = inhibition above about 22%;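 note: CHO-Ga16 host cells stimulated with ATP at an EC80 level; 0% = agonist EC80 plus vehicle and 100% = vehicle without agonist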
TAAR1 antag conf: human TAAR1 antagonism, confirmed; shares compounds with TAAR1 antagonist; hit rate 40% among 2,400; TAAR1-expressing cells, fluorescence antagonist read-out; inhibition, % at 3 µM; in the data active = inhibition above about 49%;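 note: CHO-Ga16 host cells challenged with agonist PEA near its EC80; 0% = agonist at EC80 plus vehicle and 100% = vehicle with no agonist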
Ga16 ag counter: counter-screen for TAAR1 antagonists: nonselective Ga16 agonists | AID 651953 | Ga16-expressing cells, calcium fluorescence, agonist counterscreen | shares compounds with TAAR1 antagonist | activation, % at 3 µM | hit rate 18% among 2,400; in the data active = activation above about 12%;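 note: 0% = vehicle wells and 100% = saturating stimulus response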
TAAR1 ag count: counter-screen for human TAAR1 antagonists: TAAR1 agonists; activation, % at 3 µM; hTAAR1 cell line, fluorescence activation, agonist mode; hit rate 2% among 2,400; shares compounds with TAAR1 antagonist; in the data active = activation above about 37%;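 note: CHO cells stably expressing TAAR1 with calcium dye readout; 0% = DMSO vehicle and 100% = full agonist response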
Numbers without * were called inactive; x = no result shown. Hits are enriched below; roughly 4.3% of the tested compounds scored in any of these assays.

SMILES	TAAR1 agonist	TAAR1 antagonist	OX1R antag-1	OX1R antag-2	GalR3 antag	CHO parental Ca	TAAR1 nonsel count	TAAR1 antag conf	Ga16 ag counter	TAAR1 ag count
COc1ccccc1N(C)S(=O)(=O)c1ccc(C(=O)NCC(C)C)cc1	6.9	-4.7	4.0	-7.0	-2.3	-10.7	x	x	x	x
O=S(=O)(c1ccc(F)cc1)N1CCN(S(=O)(=O)c2ccc3c(c2)OCCO3)CC1	3.0	17.6	5.2	3.8	-3.9	15.8	x	x	x	x
CCOc1ccc(CN2CCN(C(=O)c3cccc4ccccc34)CC2)cc1	0.2	-33.9	-0.7	-25.9	-1.9	-26.1	x	x	x	x
C#CCN(C[C@@H](CC(C)C)NC(=O)OC(C)(C)C)S(=O)(=O)c1ccc(Br)cc1F	2.5	50.7*	x	x	-6.4	x	16.0	15.6	3.3	1.9
CC1=NOC(=O)/C1=C\c1ccc(-c2ccc(Cl)cc2Cl)o1	14.1	52.5*	x	x	1.8	x	79.2*	71.8*	28.6*	25.4
COc1cc(OC)c(OC)cc1CN1CCN(c2ccccc2OC)CC1	5.2	-19.9	4.8	-25.7	2.2	-22.4	x	x	x	x
COc1ccc(CC(=O)N(Cc2ccccc2)c2ccccc2)cc1S(=O)(=O)N1CCOCC1	17.5	81.7*	58.0*	-6.8	1.5	-11.9	31.7*	55.0*	14.7*	15.5
O=C(CNC(=O)c1cccs1)OCC(=O)c1ccccc1	2.5	9.1	8.6	3.3	-4.3	2.2	x	x	x	x
C[C@@H]1ON(C)[C@H]2C[C@H]3c4[nH]c5c(-c6ccc7c(c6)OCO7)cccc5c4CCN3C(=O)[C@@H]12	8.7	61.9*	x	x	-6.2	x	27.3*	44.7	7.0	4.6
Nc1ccn([C@@H]2O[C@H](CNS(=O)(=O)c3cc4ccccc4s3)[C@@H](O)[C@H]2O)c(=O)n1	1.8	-14.3	x	x	-2.9	x	x	x	x	x
CC(=O)c1c(C)[nH]c(C(=O)OCC(=O)Nc2ccc(Cl)c(S(=O)(=O)N(C)C)c2)c1C	12.1	67.8*	21.4	-2.0	-6.9	8.7	27.7*	47.8	12.1*	11.1
O=C(CSc1nc2ccccc2c(=O)n1-c1ccccc1)NCc1ccc2c(c1)OCO2	9.8	10.9	22.6	-10.3	-2.9	-18.7	x	x	x	x
COc1ccc(-c2csc3ncnc(N4CCN(c5ccccc5OC)CC4)c23)cc1	0.8	62.5*	10.9	-28.4	-10.7	-16.5	27.3*	41.4	4.7	10.4
CCOc1ccc2oc(C(=O)N3CCN(c4ccccc4OCC)CC3)c(C)c2c1	2.6	59.8*	6.5	-52.1	-3.1	-20.7	19.9	42.8	2.1	10.7
O=C(NCCN1CCOCC1)c1cccc(S(=O)(=O)Nc2cc(Cl)ccc2Cl)c1	1.2	-9.2	x	x	-1.8	x	x	x	x	x
CCN(CC)S(=O)(=O)c1ccc2nc(NC(=O)c3cccs3)sc2c1	37.1	62.7*	50.9	2.9	-2.8	11.6	18.5	36.6	9.6	17.0
Cc1ccc(-n2nnnc2CNC(=O)C(=O)c2c[nH]c3ccccc23)cc1C	9.9	31.2	x	x	-6.8	x	x	x	x	x
Cc1cccc(-c2noc(-c3ccccc3C(=O)NCc3ccco3)n2)c1	16.1	52.5*	6.6	-32.1	-1.4	-31.7	25.6*	35.2	4.5	4.1
Cc1ccc(SCC(=O)Nc2ccc3c(c2)C(=O)N(C)C3=O)cc1	1.6	-10.0	19.0	-12.9	-2.3	-0.6	x	x	x	x
